RORA act – RORA (human) activation; actives 1.5% (n = 65,000); CHO-K1 Gal4-RORA LBD luciferase reporter, luminescence; percent increase over mock-subtracted basal signal; AID 560; activation, % at 10 µM;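 active = activation above the mean of all tested compounds plus 3 SD, cut at about 49% in these data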;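 also: 0% = DMSO-treated RORA cells and 100% = added signal equal to DMSO minus mock-transfected cells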
PTK2B oligo ant – antagonists of human Pyk2 oligomerization | Q14289 | Q293 cells, Pyk2 FERM NanoBiT luminescence; hits give low values | z-score (the deposit names both 25 µM and 10 µM) | actives 0.83% (n = 99,000);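 active = Z-score of -3 or lower, scaled per plate to the spread of control and sample wells; inactive = z-score above -3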;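 also: negative z-score means lost luminescence so less FERM oligomerization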
SF-1 act – SF-1 (human) activation; CHO-K1 Gal4-SF-1 LBD luciferase reporter; % increase over DMSO SF-1-specific signal; activation, % at 10 µM; actives 1.9% (n = 65,000);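 active = activation above the mean activation of all tested compounds plus 3 SD, cut at about 50% in these data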
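Material: Gal4–SF-1 LBD one-hybrid luciferase reporter in CHO-K1 cells | Amount: 4,000 cells per well | Compound dosing: 10 µM single point, 1% DMSO | Schedule: 20 h compound treatment, 37 °C | Measured by: SteadyLite luciferase luminescence | Evaluation: Percent activation versus DMSO | Control set: DMSO-treated SF-1-transfected cells as negative, DMSO-treated mock-transfected cells lacking SF-1 as background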
ERb coact inh – ER-beta (human) coactivator binding inhibition; Q92731; TR-FRET ER-beta LBD / SRC1-Cy5 peptide binding; receptor agonist-loaded with 1 µM estradiol; inhibition, % at 25.6 µM; actives 1.3% (n = 86,000);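 active = compounds whose percent inhibition of the receptor-coactivator binding signal exceeds about 50% in the single-dose screen, limit read from the data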;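 also: 0% = receptor plus peptide wells without compound and 100% = peptide-only wells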
Target sequence (Q92731 whole entry, looked up, the tested form may be a part): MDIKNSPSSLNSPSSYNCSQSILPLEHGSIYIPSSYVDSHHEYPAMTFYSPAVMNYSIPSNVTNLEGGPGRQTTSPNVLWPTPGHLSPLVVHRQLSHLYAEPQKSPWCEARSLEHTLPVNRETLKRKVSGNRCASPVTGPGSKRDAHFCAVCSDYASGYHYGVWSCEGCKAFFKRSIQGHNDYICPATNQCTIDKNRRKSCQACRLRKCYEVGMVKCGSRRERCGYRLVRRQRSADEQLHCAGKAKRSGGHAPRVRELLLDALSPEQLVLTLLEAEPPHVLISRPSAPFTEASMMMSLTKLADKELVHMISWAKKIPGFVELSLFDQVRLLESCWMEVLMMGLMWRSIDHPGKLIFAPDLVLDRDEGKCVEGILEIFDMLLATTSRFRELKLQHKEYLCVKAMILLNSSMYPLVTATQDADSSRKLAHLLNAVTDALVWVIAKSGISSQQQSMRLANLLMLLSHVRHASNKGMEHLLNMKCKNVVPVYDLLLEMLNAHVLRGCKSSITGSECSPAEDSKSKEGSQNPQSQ
ERa coact pot – enhances coactivator binding to human estrogen receptor alpha; actives 1.3% (n = 86,000); coactivator binding (% of control), % at 25.6 µM; P03372; TR-FRET ERalpha-LBD/SRC-Cy5 coactivator binding, 2 h; 100 = basal binding, no effect; in the data active = activity above about 200%;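 also: binding measured in presence of low estradiol as agonist stimulus; 0% = peptide alone without receptor and 100% = receptor with peptide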
ERa coact inh – ER-alpha (human) coactivator binding inhibition; TR-FRET ER-alpha LBD / SRC-1 peptide, estradiol-bound; inhibition, % at 25.6 µM; actives 1.7% (n = 86,000); in the data active = inhibition above about 50%;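 also: 0% = receptor plus peptide control and 100% = peptide only without receptor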
Active calls of the source: *; . = no result given; [ ] = another dose, or the depositor's remark. A selection: hits, their analogues and other compounds. The true share with any hit is near 4.8%.

SMILES	RORA act	PTK2B oligo ant	SF-1 act	ERb coact inh	ERa coact pot	ERa coact inh
Cc1ccc(-c2nc3ccccc3o2)cc1NC(=O)c1ccc2c(c1)OCO2	20.9	-0.28	17.3	1.0	265.8*	31.2
COc1ccc(-c2noc(CCC(=O)Nc3nc4ccccc4s3)n2)cc1	11.2	.	7.1	-2.5	208.0*[fluorescence artefact?]	14.0
Cc1ccc2[nH]c(=O)c(-c3nc4cc(C)ccn4c3NCc3ccco3)cc2c1	31.3	-0.29	22.4	38.5	151.5	72.6*[fluorescence artefact?]
O=C(Nc1ccccc1)c1ccc(N2CCN(c3ccccn3)CC2)c(S(=O)(=O)N2CCOCC2)c1	.	-0.68	.	27.0	340.3*[fluorescence artefact?]	27.0
CCNc1nc(-c2ccc(Cl)cc2)cs1	50.1*	-1.44	15.9	-33.7	103.3	-25.7
O=C(Nc1ccc2snnc2c1)N1CCN(c2ccccc2)CC1	.	0.38	.	-42.3	626.9*[fluorescence artefact?]	-21.1
COc1cccc(NC(=O)c2nnn(Cc3ccc(Br)cc3F)c2N)c1	58.3*	.	1.8	-24.2	269.9*	-3.5
Cc1occc1C(=O)Nc1cccc2ccccc12	27.8	0.84	74.0*	-5.9	96.4	-2.7
O=C(NC1CCCC1)c1ncn[nH]1	.	-0.38	.	.	.	.
CCOC(=O)C1=C(N)n2c(s/c(=C\c3cccnc3)c2=O)=C(C#N)C1c1cccnc1 (configuration not stated)	16.9	.	-16.1	17.5	65.4	51.6*[fluorescence artefact?]
O=C(Nc1nc2ccccc2s1)c1cnccn1	.	0.4	.	.	.	.
CCn1cc(C(=O)N=c2sc3ccccc3n2C)c(=O)c2ccc(C)nc21	-21.5	.	5.2	7.0	250.5*	24.9
Cc1ccc(NC2=NC(=S)N(CC#N)C23CCCCC3)cc1	.	0.35	.	-3.1	109.0	-4.3
CC(=O)c1cc(C#N)c(Oc2ccc(Cl)cc2Cl)nc1C	.	1.43	.	.	.	.
N#Cc1nn(-c2ccccc2)nc1N1CCCCC1	-6.4	-0.18	-8.5	4.1	110.8	-12.1
CCCOc1ccc(C(C)=O)cc1CSc1nc(O)cc(=O)[nH]1	.	0.7	.	-3.1	93.5	3.4
COc1cccc(N=Nc2c(N)[nH]n3c(=O)cc(-c4ccccc4)nc23)c1	.	-3.6*	.	.	.	.
CCN(CC)S(=O)(=O)c1ccc(C(=O)NCc2ccc(C)cc2)cc1	.	1.55	.	61.5*	104.6	-8.1
COc1ccc(OC)c(-c2cc(C(=O)Nc3cccc(Cl)c3)no2)c1	-6.3	-0.62	-16.1	-3.2	92.8	28.8
COc1cc2c(cc1NC(=O)c1ccc3c(c1)OCO3)oc1ccccc12	16.9	0.79	53.6*	-0.6	162.2	4.3
COc1ccc(OC)c(-c2cc(C(=O)Nc3cc(C)on3)no2)c1	-4.4	-0.23	-10.8	32.6	245.2*[fluorescence artefact?]	34.5
O=C(COC(=O)c1cccs1)NCc1ccco1	-6.5	0.04	-0.2	53.0*	77.1	53.2*[fluorescence artefact?]
O=[N+]([O-])c1cc(/C=N\Nc2nccs2)ccc1O	.	.	.	100.2*[fluorescence artefact?]	2.3	100.2*[fluorescence artefact?]
CCOC(=O)c1[nH]c(C)c(C(=O)Nc2cccc(Cl)c2C)c1C	64.2*	0.34	30.1	-7.6	124.1	-1.2
O=C(Nc1ccccc1)c1sc2cc(C(F)(F)F)cnc2c1-c1cccs1	.	0.13	.	17.4	209.8*[fluorescence artefact?]	18.5
SMILES	RORA act	PTK2B oligo ant	SF-1 act	ERb coact inh	ERa coact pot	ERa coact inh
CCN(c1ccc(NC(=O)COC(=O)c2ccc(S(=O)(=O)N3CCCC3)cc2)cc1)C(C)C	.	0.55	.	.	.	.
CC1=NNC(=O)C1CCC(=O)N/N=C\c1ccccc1[N+](=O)[O-] (configuration not stated)	.	0.7	.	.	.	.
CC(=O)NCC1=C(NC(C)=O)C2CC1C(C)(C)C2C (configuration not stated)	-6.8	.	12.4	-24.9	113.8	-27.9
CCOCCC(=O)Nc1cc(Cl)ccc1OC	.	-0.53	.	-4.6	107.1	-3.3
CC(C)CSc1nc2c(c(=O)[nH]c(=O)n2C)n1CC(O)COc1cccc2ccccc12 (configuration not stated)	1.4	-0.31	-6.1	56.0*	75.4	13.0
Cc1sc(NC(=O)CSc2nnnn2C2CCCCC2)c(C#N)c1C	.	-0.32	.	.	.	.
CC(C)(C)OC(=O)N1CCOCCOCCN(C(=O)OC(C)(C)C)CCOCC1	-6.6	1.03	16.9	-2.9	129.0	-3.6
COC(=O)n1ccc(C(=O)Nc2ccccc2F)n1	-12.0	1.06	46.5	0.0	106.4	4.3
CSCCC(NC(=O)c1ccco1)C(=O)OCC(=O)Nc1sccc1C#N (configuration not stated)	-13.8	.	9.8	53.9*	43.0	55.9*[fluorescence artefact?]
COc1ccc(CNC(=O)CSc2nnc(Cn3nnc4ccccc43)n2C)cc1	.	1.31	.	-7.1	114.1	0.1
CCOC(=O)C1CCCN(c2c(NCCN3CCCCC3C)c(=O)c2=O)C1 (configuration not stated)	.	.	.	1.9	108.1	-4.1
O=C(NNC(=O)C1CC(c2cccnc2)=NO1)Nc1cccc(F)c1 (configuration not stated)	.	-0.18	.	.	.	.
O=C(NCCO)c1ccc(Cl)c(Cl)c1	-5.5	0.36	-26.4	-2.7	102.8	7.1
COc1cccc(-c2nn(-c3ccccc3)cc2C(=O)Nc2nccs2)c1	-11.1	-3.65*	-6.2	-26.4	107.3	-28.3
COc1cc2c3nnc(-c4ccc(F)cc4)c-3cn(Cc3ccc(C)cc3)c2cc1OC	.	.	.	51.1*[fluorescence artefact?]	591.4*[fluorescence artefact?]	6.4
CC(=O)n1c2ccccc2c2c(C#N)c(N3CCCCC3)sc21	-1.2	.	50.9*	17.6	123.0	-4.6
CCOc1ccc(C(=O)Nc2ccc3c(c2)OCCO3)cc1OC	33.7	-0.61	56.5*	-7.7	119.6	-0.7
COc1ccc(Cc2nc(-c3ccccn3)no2)cc1	.	0.28	.	-12.9	110.1	-11.3
O=S1(=O)N=C2CCCCCN2C(c2ccncc2)N1 (configuration not stated)	-9.0	-0.08	-12.3	3.4	103.2	3.1
Cc1ccc(CN2CCSc3ccc(C(=O)N4CCN(c5ncccn5)CC4)cc32)cc1	-0.5	-0.1	2.9	29.8	378.2*[fluorescence artefact?]	24.8
O=C(NCCOC(=O)c1ccc(Cl)cc1)c1cccnc1	.	-0.18	.	1.1	109.9	-4.3
CCCCC(CC)Cn1c2nc3ccccc3nc2c2c(=N)oc(C)nc21 (configuration not stated)	5.5	.	-1.4	43.7	267.1*[fluorescence artefact?]	21.4
CC(C)=CCC/C(C)=C/CCC(C)NCCN1CCNCC1 (configuration not stated)	6.7	.	14.7	-4.6	200.7*[fluorescence artefact?]	4.7
COc1ccc(Nc2ncnc3sc(-c4ccccc4)cc23)cc1	.	-1.21	.	.	.	.
O=C(Nc1nccs1)c1nc(-c2ccccc2)n(-c2ccccc2)n1	-7.5	-1.83	1.4	4.4	342.9*	-4.9
Cc1ccc(CCNC(=O)CCc2nc3ccccc3[nH]2)cc1	.	2.97	.	.	.	.
COc1ccc(-c2noc(N(C)CC(=O)Nc3cccc(C(F)(F)F)c3)n2)cc1	51.6*	0.27	43.5	4.8	104.2	1.3

Screening results as filed in PubChem BioAssay.
